In brackets after ≈: the same amount, converted by molar mass.
Experiments:
[1] = target: T1, 4,4'-diapophytoene synthase (Staphylococcus aureus, UniProt A9JQL9); test: Inhibition of Staphylococcus aureus CrtM
T1 sequence (A9JQL9 whole entry): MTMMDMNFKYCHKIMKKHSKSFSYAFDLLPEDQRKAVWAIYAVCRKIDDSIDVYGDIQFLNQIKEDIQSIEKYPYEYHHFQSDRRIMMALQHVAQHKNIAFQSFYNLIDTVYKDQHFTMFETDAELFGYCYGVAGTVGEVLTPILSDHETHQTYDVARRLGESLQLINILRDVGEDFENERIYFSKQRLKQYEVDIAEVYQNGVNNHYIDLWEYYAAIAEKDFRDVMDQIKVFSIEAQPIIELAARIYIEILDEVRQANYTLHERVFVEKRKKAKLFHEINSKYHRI

[2] = Cytotoxicity against mouse L929 cells assessed as reduction in cell viability measured after 72 hrs by MTT assay; format: toxicity, cell-based
How it was run: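 L929 cells (ATCC) grown in DMEM with 10% FBS and penicillin/streptomycin at 37 °C, 5% CO2; seeded at 5 × 10^3 cells per well and exposed to serial dilutions for 72 h, paclitaxel as positive control. MTT (5 mg mL−1), formazan dissolved in DMSO, absorbance at 490 nm; viability relative to control after blank subtraction; IC50 in μM.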

Acinetobacter baumannii = test: Antibacterial activity against clinically isolated Acinetobacter baumannii RBRJ027 assessed as inhibition of bacterial growth at 50 uM measured after 48 hrs by agar well diffusion method; format: functional; settings: read-out: IZ
[3] = test system: Staphylococcus epidermidis; test: Antibacterial activity against Staphylococcus epidermidis MTCC 435 assessed as inhibition of bacterial growth at 50 uM measured after 48 hrs by agar well diffusion method; format: functional; settings: read-out: IZ
Klebsiella pneumoniae [4] = test: Antibacterial activity against Klebsiella pneumoniae MTCC 109 assessed as inhibition of bacterial growth at 50 uM measured after 48 hrs by agar well diffusion method; format: functional; settings: read-out: IZ
Klebsiella pneumoniae [5] = test: Antibacterial activity against clinically isolated Klebsiella pneumoniae RBRJ019 assessed as inhibition of bacterial growth at 50 uM measured after 48 hrs by agar well diffusion method; format: functional; settings: read-out: IZ
Staphylococcus aureus [6] = test: Antibacterial activity against Staphylococcus aureus MTCC 740 assessed as inhibition of bacterial growth measured after 48 hrs by broth microdilution method; format: functional
Staphylococcus aureus [7] = test: Bactericidal activity against Staphylococcus aureus MTCC 740 assessed as inhibition of bacterial growth measured after 48 hrs by agar plate method; format: functional
How it was run: (§1)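 MBC: aliquots from microdilution wells without colour change subcultured on drug-free Mueller Hinton agar, 48 h at 37 °C aerobically. MBC is the lowest concentration with no visible growth. Triplicate.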

Pseudomonas aeruginosa = test: Antibacterial activity against Pseudomonas aeruginosa MTCC 424 assessed as inhibition of bacterial growth at 50 uM measured after 48 hrs by agar well diffusion method; format: functional; settings: read-out: IZ
Staphylococcus aureus [8] = test: Antibacterial activity against Methicillin-resistant Staphylococcus aureus ATCC 33591 assessed as inhibition of bacterial growth measured after 48 hrs by broth microdilution method; format: functional
Escherichia coli [9] = test: Antibacterial activity against clinically isolated Escherichia coli RBRJ013 assessed as inhibition of bacterial growth at 50 uM measured after 48 hrs by agar well diffusion method; format: functional; settings: read-out: IZ
Klebsiella pneumoniae [10] = test: Antibacterial activity against clinically isolated Klebsiella pneumoniae RBRJ024 assessed as inhibition of bacterial growth at 50 uM measured after 48 hrs by agar well diffusion method; format: functional; settings: read-out: IZ
Staphylococcus aureus [11] = test: Bactericidal activity against clinically isolated Methicillin-resistant Staphylococcus aureus assessed as inhibition of bacterial growth measured after 48 hrs by agar plate method; format: functional
Escherichia coli [12] = test: Antibacterial activity against Escherichia coli MTCC 119 assessed as inhibition of bacterial growth at 50 uM measured after 48 hrs by agar well diffusion method; format: functional; settings: read-out: IZ
Enterococcus faecalis [13] = test: Antibacterial activity against clinically isolated Enterococcus faecalis RBRJ015 assessed as inhibition of bacterial growth at 50 uM measured after 48 hrs by agar well diffusion method; format: functional; settings: read-out: IZ
Staphylococcus aureus [14] = test: Antibacterial activity against clinically isolated Methicillin-resistant Staphylococcus aureus assessed as inhibition of bacterial growth measured after 48 hrs by broth microdilution method; format: functional
Staphylococcus aureus [15] = test: Bactericidal activity against clinically isolated Staphylococcus aureus RBRJ010 assessed as inhibition of bacterial growth measured after 48 hrs by agar plate method; format: functional
How it was run: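 MBC: 10 μL from wells showing no INT colour change after broth microdilution subcultured on drug-free Mueller Hinton agar, 48 h at 37 °C aerobically; lowest concentration with no visible growth taken as MBC (μM). Triplicate.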

Escherichia coli [16] = test: Antibacterial activity against clinically isolated Escherichia coli RBRJ005 assessed as inhibition of bacterial growth at 50 uM measured after 48 hrs by agar well diffusion method; format: functional; settings: read-out: IZ
Staphylococcus aureus [17] = test: Antibacterial activity against Staphylococcus aureus MTCC 740 assessed as inhibition of bacterial growth at 50 uM measured after 48 hrs by agar well diffusion method; format: functional; settings: read-out: IZ
Staphylococcus aureus [18] = test: Antibacterial activity against clinically isolated Staphylococcus aureus RBRJ010 assessed as inhibition of bacterial growth at 50 uM measured after 48 hrs by agar well diffusion method; format: functional; settings: read-out: IZ
Staphylococcus aureus [19] = test: Antibacterial activity against Methicillin-resistant Staphylococcus aureus ATCC 33591 assessed as inhibition of bacterial growth at 50 uM measured after 48 hrs by agar well diffusion method; format: functional; settings: read-out: IZ
How it was run: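 Agar well diffusion on Mueller Hinton agar seeded with bacteria at 0.5 McFarland. […] Incubated 48 h at 37 °C aerobically; zone of inhibition diameter (mm) measured. Triplicate.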

Enterococcus faecalis [20] = test: Antibacterial activity against Enterococcus faecalis MTCC 439 assessed as inhibition of bacterial growth at 50 uM measured after 48 hrs by agar well diffusion method; format: functional; settings: read-out: IZ
[21] = Selectivity index, ratio of IC50 for cytotoxicity against mouse L929 cells to MIC for antibacterial activity against clinically isolated Methicillin-resistant Staphylococcus aureus; format: toxicity, cell-based; settings: read-out: Selectivity Index
Staphylococcus aureus [22] = test: Bactericidal activity against Methicillin-resistant Staphylococcus aureus ATCC 33591 assessed as inhibition of bacterial growth measured after 48 hrs by agar plate method; format: functional; how it was run: as §1
Staphylococcus aureus [23] = test: Antibacterial activity against clinically isolated Methicillin-resistant Staphylococcus aureus assessed as inhibition of bacterial growth at 50 uM measured after 48 hrs by agar well diffusion method; format: functional; settings: read-out: IZ
Staphylococcus aureus [24] = test: Antibacterial activity against clinically isolated Staphylococcus aureus RBRJ010 assessed as inhibition of bacterial growth measured after 48 hrs by broth microdilution method; format: functional
Enterobacter cloacae = test: Antibacterial activity against clinically isolated Enterobacter cloacae RBRJ017 assessed as inhibition of bacterial growth at 50 uM measured after 48 hrs by agar well diffusion method; format: functional; settings: read-out: IZ

SMILES	Ki [1]	IC50 at 72 h [2]	zone of inhibition at 50 µM (Acinetobacter baumannii)	zone of inhibition at 50 µM [3]	zone of inhibition at 50 µM (Klebsiella pneumoniae [4])	zone of inhibition at 50 µM (Klebsiella pneumoniae [5])	MIC (Staphylococcus aureus [6])	MBC (Staphylococcus aureus [7])	zone of inhibition at 50 µM (Pseudomonas aeruginosa)	MIC (Staphylococcus aureus [8])	zone of inhibition at 50 µM (Escherichia coli [9])	zone of inhibition at 50 µM (Klebsiella pneumoniae [10])	MBC (Staphylococcus aureus [11])	zone of inhibition at 50 µM (Escherichia coli [12])	zone of inhibition at 50 µM (Enterococcus faecalis [13])	MIC (Staphylococcus aureus [14])	MBC (Staphylococcus aureus [15])	zone of inhibition at 50 µM (Escherichia coli [16])	zone of inhibition at 50 µM (Staphylococcus aureus [17])	zone of inhibition at 50 µM (Staphylococcus aureus [18])	further results
O=P(O)(O)C(CCCc1ccc(-c2ccccc2)cc1)S(=O)(=O)O (stereo not drawn)	6 nM	–	–	–	–	–	–	–	–	–	–	–	–	–	–	–	–	–	–	–	–
CC(=O)O[C@H]1C(=O)[C@@]2(C)[C@H]([C@H](OC(=O)c3ccccc3)[C@]3(O)C[C@H](OC(=O)[C@H](O)[C@@H](NC(=O)c4ccccc4)c4ccccc4)C(C)=C1C3(C)C)[C@]1(OC(C)=O)CO[C@@H]1C[C@@H]2O [PACLITAXEL]	–	62.5 nM	–	–	–	–	–	–	–	–	–	–	–	–	–	–	–	–	–	–	–
Cc1ccc(C(C)C)c(OCc2cn(CCCN3C(=O)C(=O)c4cc(Cl)ccc43)nn2)c1	–	125000 nM	13.2 mm	18.2 mm	14.3 mm	15.1 mm	15.6 µM (≈ 7.07 µg/mL)	31.2 µM (≈ 14.1 µg/mL)	13.3 mm	62.5 µM (≈ 28.3 µg/mL)	15.5 mm	14.8 mm	62.5 µM (≈ 28.3 µg/mL)	14.2 mm	14.1 mm	31.2 µM (≈ 14.1 µg/mL)	31.2 µM (≈ 14.1 µg/mL)	15.2 mm	22.1 mm	21.2 mm	zone of inhibition at 50 µM (Staphylococcus aureus [19]): 20.5 mm; zone of inhibition at 50 µM (Enterococcus faecalis [20]): 14.2 mm; selectivity ratio [21]: 4; MBC (Staphylococcus aureus [22]): 125 µM (≈ 56.6 µg/mL); zone of inhibition at 50 µM (Staphylococcus aureus [23]): 21.3 mm; MIC (Staphylococcus aureus [24]): 15.6 µM (≈ 7.07 µg/mL); zone of inhibition at 50 µM (Enterobacter cloacae): 15.7 mm
COc1ccc2c(c1)C(=O)C(=O)N2CCCn1cc(COc2cc(C)ccc2C(C)C)nn1	–	–	12.3 mm	15.7 mm	17.3 mm	18.1 mm	62.5 µM (≈ 28 µg/mL)	125 µM (≈ 56.1 µg/mL)	16.4 mm	7.8 µM (≈ 3.5 µg/mL)	15.4 mm	17.6 mm	7.8 µM (≈ 3.5 µg/mL)	16.5 mm	11.3 mm	3.9 µM (≈ 1.75 µg/mL)	31.2 µM (≈ 14 µg/mL)	17.2 mm	25.3 mm	23.3 mm	zone of inhibition at 50 µM (Staphylococcus aureus [19]): 25.3 mm; zone of inhibition at 50 µM (Enterococcus faecalis [20]): 12.6 mm; MBC (Staphylococcus aureus [22]): 15.6 µM (≈ 7 µg/mL); zone of inhibition at 50 µM (Staphylococcus aureus [23]): 25.1 mm; MIC (Staphylococcus aureus [24]): 15.6 µM (≈ 7 µg/mL); zone of inhibition at 50 µM (Enterobacter cloacae): 13.5 mm
O=P(O)(O)C(CCCc1ccc(-c2ccc(Br)cc2)cc1)S(=O)(=O)O (stereo not drawn)	135 nM	–	–	–	–	–	–	–	–	–	–	–	–	–	–	–	–	–	–	–	–

Reference: ChEMBL document CHEMBL5357047, “The development of thymol-isatin hybrids as broad-spectrum antibacterial agents with potent anti-MRSA activity” (RSC Med Chem, 2024)
